Legend:
[1] = test system: Rattus norvegicus; assay: Cognitive enhancing effect in Charles Foster rat assessed as reversal of scopolamine-induced amnesia measured as transfer latency at 5 mg/kg, po for 8 days administered 1 hr prior to scopolamine-challenge on day 7 measured on day 8 by elevated plus maze test (reference value: 62.17 +/- 0.47 seconds); type: functional
[2] = test system: Rattus norvegicus; assay: Activity at AChE in Charles Foster rat prefrontal cortex assessed as substrate hydrolyzed per mg of protein at 10 mg/kg, po for 8 days by Ellman's method (reference value: 45.83 +/- 0.94 mol/min); type: functional
[3] = test system: Rattus norvegicus; assay: Cognitive enhancing effect in po dosed Wistar rat assessed as reversal of learning impairment measured as transfer latency administered for 8 days by elevated plus maze test; type: functional, organism-based
In short: (§1)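 Oral dosing at 5 or 10 mg/kg for 8 days, suspended in 0.3% carboxymethyl cellulose; vehicle-treated controls. Transfer latency on elevated plus maze measured on first and second days of exposure (treatment days 7 and 8). Mean ± SEM, n = 6, one-way ANOVA versus vehicle control.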

[4] = test system: Rattus norvegicus; assay: Activity at AChE in Charles Foster rat hypothalamus assessed as substrate hydrolyzed per mg of protein at 5 mg/kg, po for 8 days by Ellman's method (reference value: 40.50 +/- 0.76 mol/min); type: functional
[5] = test system: Rattus norvegicus; assay: Activity at AChE in Charles Foster rat hippocampus assessed as substrate hydrolyzed per mg of protein at 10 mg/kg, po for 8 days by Ellman's method (reference value: 47.50 +/- 0.84 mol/min); type: functional
[6] = molecular target: T1, Acetylcholinesterase (Electrophorus electricus, UniProt O42275); assay: Inhibition of electric eel AChE using acetylthiocholine iodide as substrate preincubated for 20 mins prior to substrate addition by Ellman's method
T1 sequence (O42275 whole entry): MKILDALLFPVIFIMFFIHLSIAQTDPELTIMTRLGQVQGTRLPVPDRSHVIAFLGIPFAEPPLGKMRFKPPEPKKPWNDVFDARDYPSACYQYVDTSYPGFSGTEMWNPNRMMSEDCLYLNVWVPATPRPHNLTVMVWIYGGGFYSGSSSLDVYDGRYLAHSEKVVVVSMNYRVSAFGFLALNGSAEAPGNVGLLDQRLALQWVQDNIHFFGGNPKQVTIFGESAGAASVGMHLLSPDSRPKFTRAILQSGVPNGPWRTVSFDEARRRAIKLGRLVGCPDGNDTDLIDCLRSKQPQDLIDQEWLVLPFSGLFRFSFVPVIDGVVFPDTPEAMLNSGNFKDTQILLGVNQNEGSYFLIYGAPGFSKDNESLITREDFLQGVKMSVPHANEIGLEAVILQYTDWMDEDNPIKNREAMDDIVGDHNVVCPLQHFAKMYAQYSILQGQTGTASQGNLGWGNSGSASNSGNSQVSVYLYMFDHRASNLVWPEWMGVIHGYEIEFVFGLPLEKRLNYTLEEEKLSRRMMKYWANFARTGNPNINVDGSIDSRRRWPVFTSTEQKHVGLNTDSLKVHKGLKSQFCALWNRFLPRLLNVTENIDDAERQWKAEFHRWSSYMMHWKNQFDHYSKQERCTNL

[7] = test system: Rattus norvegicus; assay: Cognitive enhancing effect in Wistar rat assessed as reversal of learning impairment measured as transfer latency at 5 mg/kg, po for 8 days measured on first day of test by elevated plus maze test (reference value: 70.846 +/- 0.76 seconds); type: functional; in short: as §1
[8] = molecular target: T2, Cholinesterase (Homo sapiens, UniProt P06276); assay: Inhibition of human serum BChE using butyrylthiocholine iodide as substrate preincubated for 20 mins prior to substrate addition by Ellman's method
T2 sequence (P06276 whole entry): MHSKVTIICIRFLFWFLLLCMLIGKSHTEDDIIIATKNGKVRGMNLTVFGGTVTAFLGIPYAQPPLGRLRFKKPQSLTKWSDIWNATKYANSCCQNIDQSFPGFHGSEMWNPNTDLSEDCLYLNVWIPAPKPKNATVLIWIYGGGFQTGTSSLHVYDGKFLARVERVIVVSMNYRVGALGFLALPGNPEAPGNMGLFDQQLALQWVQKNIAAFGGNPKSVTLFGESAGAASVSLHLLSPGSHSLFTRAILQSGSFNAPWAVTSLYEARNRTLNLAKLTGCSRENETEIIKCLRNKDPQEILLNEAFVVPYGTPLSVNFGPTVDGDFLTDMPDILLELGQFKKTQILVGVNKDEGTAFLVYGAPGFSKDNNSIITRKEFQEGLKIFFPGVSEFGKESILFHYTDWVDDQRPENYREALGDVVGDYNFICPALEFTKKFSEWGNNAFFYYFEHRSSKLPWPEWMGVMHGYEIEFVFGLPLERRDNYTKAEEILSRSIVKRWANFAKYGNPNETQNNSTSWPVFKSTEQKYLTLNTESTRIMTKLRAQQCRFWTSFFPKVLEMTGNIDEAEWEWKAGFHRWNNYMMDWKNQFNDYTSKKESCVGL
In short: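 Human serum BChE was dissolved in 0.1% gelatine. The final mix held 0.1 M phosphate pH 8.0, DTNB, 0.02 unit/mL enzyme and butyrylthiocholine iodide. Five inhibitor concentrations spanning 20–80% inhibition were preincubated with enzyme for 20 min at 37 °C, then substrate was added. Rate was read at 412 nm over 5 min against an enzyme-free blank. Each point was run in triplicate, and IC50 was read graphically from log concentration–% inhibition curves.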

[9] = test system: Rattus norvegicus; assay: Toxicity in albino rat assessed as mortality upto 100 mg/kg after 30 mins to 48 hrs; type: organism-based; set-up: dose 100 mg/kg; details: in vivo
In short: (§2)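 Acute toxicity followed OECD guidelines. Nulliparous, non-pregnant female albino rats (120–150 g) were fasted overnight with water ad libitum. Graded oral doses up to 100 mg/kg were given in 0.3% carboxymethyl cellulose. Rats were observed continuously for 30 min, at 2 h and up to 48 h for behavioural or autonomic changes, tremors, convulsions, salivation, diarrhoea, sleep, lacrimation, cardiovascular signs, feeding and mortality.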

[10] = test system: Rattus norvegicus; assay: Cognitive enhancing effect in Charles Foster rat assessed as reversal of scopolamine-induced amnesia measured as transfer latency at 10 mg/kg, po for 8 days administered 1 hr prior to scopolamine-challenge on day 7 measured on same day by elevated plus maze test (reference value: 67.83 +/- 0.94 seconds); type: functional
[11] = test system: Rattus norvegicus; assay: Activity at AChE in Charles Foster rat hippocampus assessed as substrate hydrolyzed per mg of protein at 5 mg/kg, po for 8 days by Ellman's method (reference value: 47.50 +/- 0.84 mol/min); type: functional
[12] = test system: Rattus norvegicus; assay: Activity at AChE in Charles Foster rat prefrontal cortex assessed as substrate hydrolyzed per mg of protein at 5 mg/kg, po for 8 days by Ellman's method (reference value: 45.83 +/- 0.94 mol/min); type: functional
[13] = molecular target: T1, Acetylcholinesterase; assay: Non competitive inhibition of electric eel AChE using acetylthiocholine iodide as substrate by Lineweaver-Burk plot analysis
[14] = test system: Rattus norvegicus; assay: Cognitive enhancing effect in Charles Foster rat assessed as reversal of scopolamine-induced amnesia measured as transfer latency at 10 mg/kg, po for 8 days administered 1 hr prior to scopolamine-challenge on day 7 measured on day 8 by elevated plus maze test (reference value: 62.17 +/- 0.47 seconds); type: functional
[15] = test system: Rattus norvegicus; assay: Cognitive enhancing effect in Wistar rat assessed as reversal of learning impairment measured as transfer latency at 5 mg/kg, po for 8 days measured on second day of test by elevated plus maze test (reference value: 66.824 +/- 0.47 seconds); type: functional; in short: as §1
[16] = test system: Rattus norvegicus; assay: Cognitive enhancing effect in Wistar rat assessed as reversal of learning impairment measured as transfer latency at 10 mg/kg, po for 8 days measured on first day of test by elevated plus maze test (reference value: 70.846 +/- 0.76 seconds); type: functional; in short: as §1
[17] = test system: Rattus norvegicus; assay: Cognitive enhancing effect in Charles Foster rat assessed as reversal of scopolamine-induced amnesia measured as transfer latency at 5 mg/kg, po for 8 days administered 1 hr prior to scopolamine-challenge on day 7 measured on same day by elevated plus maze test (reference value: 67.83 +/- 0.94 seconds); type: functional
[18] = Selectivity ratio of IC50 for human serum BChE to IC50 for electric eel AChE
In short: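 Ratio of IC50 (BChE) to IC50 (AChE). Both came from Ellman assays at 0.1 M phosphate pH 8.0 and 0.02 unit/mL enzyme: AChE (stock in phosphate buffer) with acetylthiocholine, human serum BChE (stock in 0.1% gelatine) with butyrylthiocholine.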

[19] = molecular target: T2, Cholinesterase; assay: Competitive inhibition of human serum BChE using butyrylthiocholine iodide as substrate by Lineweaver-Burk plot analysis
In short: (§3)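 Ellman assay in phosphate buffer pH 8 with a fixed amount of cholinesterase. Thiocholine substrate was varied from below to above, but near, Km, with or without inhibitor. Inhibition type was assigned from Lineweaver–Burk plots.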

[20] = test system: Rattus norvegicus; assay: Toxicity in albino rat assessed as change in normal behavioral response upto 100 mg/kg after 30 mins to 48 hrs; type: organism-based; set-up: dose 100 mg/kg; details: in vivo; in short: as §2
[21] = test system: Rattus norvegicus; assay: Activity at AChE in Charles Foster rat hypothalamus assessed as substrate hydrolyzed per mg of protein at 10 mg/kg, po for 8 days by Ellman's method (reference value: 40.50 +/- 0.76 mol/min); type: functional
[22] = test system: Rattus norvegicus; assay: Cognitive enhancing effect in Wistar rat assessed as reversal of learning impairment measured as transfer latency at 10 mg/kg, po for 8 days measured on second day of test by elevated plus maze test (reference value: 66.824 +/- 0.47 seconds); type: functional; in short: as §1
[23] = molecular target: T2, Cholinesterase; assay: Non competitive inhibition of human serum BChE using butyrylthiocholine iodide as substrate by Lineweaver-Burk plot analysis; in short: as §3
[24] = molecular target: T1, Acetylcholinesterase; assay: Competitive inhibition of electric eel AChE using acetylthiocholine iodide as substrate by Lineweaver-Burk plot analysis; in short: as §3

Row | Structure (SMILES) | Time [1] [s] | Activity [2] [mol/min] | Activity [3] | Activity [4] [mol/min] | Activity [5] [mol/min] | IC50 ([6]; read-out: IC50) [µM] | Time [7] [s] | IC50 [8] [µM] | Activity [9] | Time [10] [s] | Activity [11] [mol/min] | Activity [12] [mol/min] | Time [14] [s] | Time [15] [s] | Time [16] [s] | Time [17] [s] | Ratio IC50 [18] | Activity [20] | Activity [21] [mol/min] | Time [22] [s] | further results
1 | C/C(=N\NC(=O)Nc1ccncc1)c1ccc(O)cc1 | 60.5 | 33.83 | Dose-dependent effect | 34.13 | 34.17 | 0.145 | 48.07 | 0.358 | Non-toxic | 64.17 | 36.33 | 35.5 | 56.83 | 43.17 | 48.17 | 65.33 | 2.46 | Non-toxic | 31.5 | 39.5 | IC50 ([6]; read-out: pIC50 (converted)): 0.148 µM; Ki [13]: 246 nM; Ki [19]: 0.628 µM
2 | COc1cc(/C=N/NC(=O)Nc2ccncc2)ccc1O | 64.5 | 35.5 | Dose-dependent effect | 35.83 | 36.83 | 18.7 | 52 | 528 | Non-toxic | 65 | 39.5 | 36.62 | 57.87 | 46.17 | 49.67 | 68.17 | 28.2 | Non-toxic | 33.67 | 40.5 | IC50 ([6]; read-out: pIC50 (converted)): 19.1 µM; Ki [23]: 446 µM; Ki [24]: 20.5 µM
3 | O=C(N/N=C/c1ccc(O)cc1O)Nc1ccncc1 | 61.83 | 34.83 | Dose-dependent effect | 34.83 | 35.03 | 4.26 | 51 | 58.2 | Non-toxic | 65.17 | 37.5 | 36.17 | 57.67 | 42.5 | 49.17 | 65.57 | 13.7 | Non-toxic | 32.5 | 40.33 | Ki [23]: 72.7 µM; Ki [24]: 3.56 µM
4 | O=C(NN=C(c1ccccc1)c1ccccc1)Nc1ccncc1 | 56.13 | 30 | Dose-dependent effect | 31 | 32 | 0.052 | 46.81 | 18.5 | Non-toxic | 61.83 | 33.67 | 32.67 | 54.17 | 40.42 | 43.73 | 64.57 | 355 | Non-toxic | 29.17 | 37.97 | Ki [13]: 82 nM; Ki [19]: 16.8 µM
5 | O=C(N/N=C/c1ccccc1O)Nc1ccncc1 | 65 | 37.5 | Dose-dependent effect | 36.33 | 36.83 | 32.5 | 55.21 | 246 | Non-toxic | 67.33 | 39.17 | 39.33 | 63.67 | 49.12 | 54.19 | 70.17 | 7.56 | Non-toxic | 34.67 | 48.15 | IC50 ([6]; read-out: pIC50 (converted)): 33.1 µM; Ki [23]: 212 µM; Ki [24]: 25.6 µM

From ChEMBL document CHEMBL2413015, “Synthesis, evaluation and molecular dynamics study of some new 4-aminopyridine semicarbazones as an antiamnesic and cognition enhancing agents” (Bioorg Med Chem, 2013)
